From ChEMBL document CHEMBL3785072, “2,6-Di(arylamino)-3-fluoropyridine Derivatives as HIV Non-Nucleoside Reverse Transcriptase Inhibitors” (J Med Chem, 2016) come the findings set out here.

Data set [1] is described as follows: Selectivity index, ratio of CC50 for human TZM-bl cells to EC50 for R5-tropic HIV1 subtype B BaL infected in human TZM-bl cells. Format: toxicity, cell-based. The note with it: for selectivity ratio: TZM-bl cells, read-out: Selectivity Index.
In data set [2] the test system is Human immunodeficiency virus 1. Nature of the data set: Antiviral activity against R5-tropic HIV1 subtype B BaL infected in human TZM-bl cells assessed as viral inhibition pre-incubated for 30 mins prior to infection measured after 48 hrs by luciferase assay. It counts as functional, organism-based. In short, it runs like this:
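TZM-bl cells (10^4/well at 10^5 cells/mL, medium with 30 µg/mL DEAE dextran) pre-incubated with serial compound dilutions 30 min at 37 °C, 5% CO2. Then infected with 200 TCID50 HIV-1 BaL and incubated 48 h. Luciferase read-out expressed as % inhibition vs untreated controls. EC50 from non-linear regression. Triplicate wells, ≥3 independent experiments.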

Data set [3] has as its system Human immunodeficiency virus 1. Nature of the data set: Antiviral activity against nevirapine resistant R5-tropic HIV1 subtype C VI829 expressing reverse transcriptase Y181C mutant infected in human TZM-bl cells assessed as viral inhibition pre-incubated for 30 mins prior to infection measured after 48 hrs by luciferase assay. The note with it: Human immunodeficiency virus 1, VI829, TZM-bl. Format: functional, organism-based. A digest of the protocol: (§1)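 TZM-bl cells (10^4 per well, at 10^5 cells/mL in medium with 30μg/mL DEAE dextran) pre-incubated with serial compound dilutions, then infected with 200 TCID50 of resistant HIV-1; luciferase read after 48 h. Inhibition expressed as % of untreated controls; EC50 by non-linear regression. Triplicate wells, at least three independent experiments.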

The test system of data set [4] is Human immunodeficiency virus 1. In words: Antiviral activity against HIV1 NL4.3 expressing reverse transcriptase K103N-Y181C mutant infected in human TZM-bl cells assessed as viral inhibition pre-incubated for 30 mins prior to infection measured after 48 hrs by luciferase assay. Format: functional, organism-based. As to conditions: Human immunodeficiency virus 1, NL4.3, TZM-bl. In short, it runs like this:
as §1

The test system of data set [5] is Human immunodeficiency virus 1. Nature of the data set: Antiviral activity against HIV1 NL4.3 expressing reverse transcriptase K103N mutant infected in human TZM-bl cells assessed as viral inhibition pre-incubated for 30 mins prior to infection measured after 48 hrs by luciferase assay. Format: functional, organism-based. As to conditions: Human immunodeficiency virus 1, NL4.3, TZM-bl. In short, it runs like this:
as §1

For data set [6], the system named is Human immunodeficiency virus 1. In words: Antiviral activity against efavirenz resistant R5-tropic HIV1 subtype C VI829 expressing reverse transcriptase L100I-K103N mutant infected in human TZM-bl cells assessed as viral inhibition pre-incubated for 30 mins prior to infection measured after 48 hrs by luciferase assay. It counts as functional, organism-based. The note with it: Human immunodeficiency virus 1, VI829, TZM-bl. In short, it runs like this:
as §1

Setting [7] is: Human immunodeficiency virus 1, BaL, TZM-bl.

Each structure is given as a SMILES string.

What is called EC50 is the concentration at which the effect is half-maximal. For `COC(=O)/C=C/c1cc(C)c(Nc2ccc(F)c(Nc3ccc(Cl)cc3)n2)c(C)c1`, the selectivity ratio in data set [1] amounted to 950. Also, in data set [2] (setting [7]), the half-maximal effective concentration (EC50) is 53 nM.
Take `Cc1cc(/C=C/C#N)cc(C)c1Nc1ccnc(Nc2ccc(C#N)cc2)n1` [RILPIVIRINE]: the 50% effective concentration (EC50) worked out at 2.5 nM in data set [3]; 3.1 nM in data set [4]; 0.7 nM in data set [5]; 0.72 nM in data set [2] (setting [7]); 3.6 nM in data set [6]. Besides, the selectivity ratio in data set [1] is 10700.
Turning to `Cc1cc(C#N)cc(F)c1Nc1ccc(F)c(Nc2ccc(C#N)cc2)n1`, the selectivity ratio in data set [1] stood at 4600. The half-maximal effective concentration (EC50) in data set [2] (setting [7]) amounted to 8.8 nM.
For `Cc1cc(C#N)cc(C)c1Nc1ccc(F)c(Nc2ccc(Cl)cc2)n1` the same measures were 2000 and 15 nM.
For `Cc1cc(/C=C/C#N)cc(C)c1Nc1ncc(F)c(Nc2ccc(C#N)cc2)n1` (mixture of isomers) the same measures were over 42000 and 0.9 nM.
For `Cc1cc(/C=C/C#N)cc(C)c1Nc1ccc(F)c(Nc2ccc(/C=C/C#N)cc2)n1` the same measures were 19000 and 4.6 nM.
With `COC(=O)c1ccc(Nc2nc(Nc3c(C)cc(/C=C/C#N)cc3C)ccc2F)cc1`, in data set [1], the selectivity ratio amounted to 2100. The EC50 in data set [2] (setting [7]) came to 23 nM.
For `Cc1cc(/C=C/C#N)cc(C)c1Nc1ccc(F)c(Nc2ccc(C#N)cc2)c1` (mixture of isomers) the same measures were 7400 and 4.5 nM.
`Cc1cc(C#N)cc(C)c1Nc1ccc(F)c(Nc2ccc(C#N)cc2)n1`: the figures for the EC50 in data set [3], in data set [2] (setting [7]) and in data set [6] were 91 nM, 4.7 nM and over 10000 nM, respectively. For the same molecule, the selectivity ratio in data set [1] was determined as 7100.
Regarding `Cc1cc(/C=C/C#N)cc(C)c1Nc1ccc(F)c(Nc2ccc(C#N)cc2)n1`, the 50% effective concentration (EC50) in data set [3] amounted to 8.1 nM; in data set [4], 554 nM; in data set [5] it was 7.8 nM; in data set [2] (setting [7]), 1.5 nM; in data set [2] (tzm-bl), 1.6 nM; in data set [6] it was 540 nM. In data set [1], the selectivity ratio was found to be 62500. Also, the “Selectivity Index” value in data set [1] (tzm-bl) was determined as 37500.
Consider `Cc1cc(/C=C/C#N)ccc1Nc1ccc(F)c(Nc2ccc(C#N)cc2)n1` (mixture of isomers), for which, in data set [1], the selectivity ratio stood at 24000. Also, the EC50 in data set [2] (setting [7]) stood at 11 nM.
With `N#C/C=C/c1cc(F)c(Nc2ccc(F)c(Nc3ccc(C#N)cc3)n2)c(F)c1` (mixture of isomers), the selectivity ratio in data set [1] amounted to 4600. In addition, the concentration giving a half-maximal response (EC50) in data set [2] (setting [7]) came to 3.3 nM.
On to `Cc1cc(/C=C/C#N)cc(F)c1Nc1ccc(F)c(Nc2ccc(C#N)cc2)n1`, for which the EC50 is 25 nM in data set [3]; over 1000 nM in data set [4]; 36 nM in data set [5]; 1 nM in data set [2] (setting [7]); 272 nM in data set [6]. Further, the selectivity ratio in data set [1] was over 100000.
`Cc1cc(C)c(Nc2ccnc(Nc3ccc(C#N)cc3)n2)c(C)c1` [DAPIVIRINE]: the 50% effective concentration (EC50) is 11 nM in data set [3]; 92 nM in data set [4]; 2.8 nM in data set [5]; 1.4 nM in data set [2] (setting [7]); over 1000 nM in data set [6]. Besides, in data set [1], the selectivity ratio worked out at 2000.
As to `Cc1cc(/C=C/C#N)cc(C)c1Nc1ccc(F)c(Nc2ccc(Cl)cc2)n1` (mixture of isomers), in data set [1], the selectivity ratio amounted to 6600. The EC50 in data set [2] (setting [7]) turned out to be 6.3 nM.
Taken in the same sequence, the figures for `Cc1cc(C#N)cc(C)c1Nc1ccc(F)c(Nc2ccc(F)cc2)n1` were 830 and 51 nM.
With `Cc1cc(/C=C/C#N)cc(F)c1Nc1cccc(Nc2ccc(C#N)cc2)n1` (mixture of isomers), the figures for the half-maximal effective concentration (EC50) in data set [3], in data set [2] (setting [7]) and in data set [6] were 255 nM, 5.5 nM and 1100 nM, respectively. The selectivity ratio in data set [1] amounted to 5500.
For `Cc1cc(C)c(Nc2ccc(F)c(Nc3ccc(C#N)cc3)n2)c(C)c1` the same measures were 130 nM, 8.3 nM, over 10000 nM and 2000.
Consider `Cc1cc(/C=C/C#N)cc(F)c1Nc1ccc(F)c(Nc2ccc(C#N)cc2)c1` (mixture of isomers), for which, in data set [1], the selectivity ratio worked out at 6100. The 50% effective concentration (EC50) in data set [2] (setting [7]) was 11 nM.
`Cc1cc(/C=C/C#N)cc(C)c1Nc1ccc(F)c(Nc2ccc(F)cc2)n1` (mixture of isomers): the selectivity ratio in data set [1] came to 8100. In data set [2] (setting [7]), the EC50 was 6.2 nM.
Taken in the same sequence, the figures for `Cc1cc(C#N)cc(C)c1Nc1ncc(F)c(Nc2ccc(C#N)cc2)n1` were over 36000 and 2.8 nM.
Taken in the same sequence, the figures for `Cc1cc(C)c(Nc2cccc(Nc3ccc(C#N)cc3)n2)c(C)c1` were 1400 and 30 nM.
For `N#C/C=C/c1ccc(Nc2ccc(F)c(Nc3ccc(C#N)cc3)n2)cc1` (mixture of isomers) the same measures were 14 and 480 nM.
For the molecule `Cc1cc(/C=C/C#N)ccc1Nc1ccc(F)c(Nc2ccc(C#N)cc2)c1` (mixture of isomers), the selectivity ratio in data set [1] was determined as 89. The EC50 in data set [2] (setting [7]) amounted to 58 nM.
Turning to `Cc1cc(/C=C/C#N)cc(C)c1Nc1cccc(Nc2ccc(C#N)cc2)n1` (mixture of isomers), the EC50 is 91 nM in data set [3], 3.5 nM in data set [2] (setting [7]) and over 1000 nM in data set [6]. Moreover, the selectivity ratio in data set [1] was determined as 11000.
For `Cc1ccc(Oc2ccc(F)c(Nc3ccc(C#N)cc3)n2)cc1`, in data set [1], the selectivity ratio is 390. In data set [2] (setting [7]), the EC50 is 260 nM.
On to `COC(=O)/C=C/c1cc(C)c(Nc2ccc(F)c(Nc3ccc(C#N)cc3)n2)c(C)c1`, for which, in data set [1], the selectivity ratio is 13000. Moreover, in data set [2] (setting [7]), the concentration giving a half-maximal response (EC50) came out at 4.4 nM.
For `Cc1cc(C)c(Oc2ccc(F)c(Nc3ccc(C#N)cc3)n2)c(C)c1` the same measures were 6400 and 8.6 nM.
For `Cc1cc(/C=C/C#N)ccc1Nc1ccc(F)c(Nc2ccc(F)cc2)n1`, the selectivity ratio in data set [1] was found to be 210. Further, in data set [2] (setting [7]), the EC50 amounted to 400 nM.
As for `Cc1cc(C#N)cc(C)c1Nc1cccc(Nc2ccc(C#N)cc2)n1`, the EC50 in data set [3] came to 1500 nM; in data set [2] (setting [7]) it was 25 nM; in data set [6], 6600 nM. The selectivity ratio in data set [1] was found to be 930.
In the case of `Cc1cc(/C=C/C#N)ccc1Nc1ccc(F)c(Nc2ccc(Cl)cc2)n1`, in data set [1], the selectivity ratio came to 380. For the same molecule, the concentration giving a half-maximal response (EC50) in data set [2] (setting [7]) was 63 nM.
Taken in the same sequence, the figures for `COC(=O)/C=C/c1cc(C)c(Nc2ccc(F)c(Nc3ccc(F)cc3)n2)c(C)c1` were 610 and 84 nM.
